Measured values: PMC8248431 (The Febs Journal, 2021)

Legend:
[1] = system: AncDyPD‐b1; assay: Sulfoxidation; assay type: biochemical; conditions: 17, 25, and 30 °C, 36 h, pH 3.5, 1.0 mM H2O2, 2.5 mM thioanisole
[2] = system: AncDyPD‐b1 D222A; assay: Steady-state kinetics of peroxidase activity, AncDyPD-b1 D222A variant; assay type: biochemical; conditions: for n (cooperativity constant): cooperativity model, 25 °C, H2O2 with ABTS as electron donor
Outline: (§1)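 Purified untagged (SUMO-cleaved) mutant ancestral DyP, expressed in E. coli. H2O2 varied at 25 °C in 50 mM sodium citrate at the ABTS optimal pH 3.0. ABTS was held at its maximum-activity level below substrate inhibition: 10 µM for D222A, D222E and R390K-D222E, 25 µM for R390K, and 50 µM for R390A. Reactions were started with 50–500 nM enzyme, raised to 2.0 µM if activity was low.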

[3] = system: Irpex lacteus F17 DyP; conditions: cited from earlier work
[4] = system: AncDyPD‐b1 R390A; assay: Steady-state kinetics of peroxidase activity, AncDyPD-b1 R390A variant; assay type: biochemical; conditions: cooperativity model; 25 °C; H2O2 with ABTS as electron donor
Outline: as §1

[5] = system: AncDyPD‐b1 R390K; assay: Steady-state kinetics of peroxidase activity, AncDyPD-b1 R390K variant; assay type: biochemical; conditions: cooperativity model; 25 °C; H2O2 with ABTS as electron donor
Outline: as §1

[6] = system: AncDyPD‐b1 D222E; assay: Steady-state kinetics of peroxidase activity, AncDyPD-b1 D222E variant; assay type: biochemical; conditions: cooperativity model; 25 °C; H2O2 with ABTS as electron donor
Outline: as §1

[7] = system: AncDyPD‐b1 R390K‐D222E; assay: Steady-state kinetics of peroxidase activity, AncDyPD-b1 R390K-D222E variant; assay type: biochemical; conditions: cooperativity model; 25 °C; H2O2 with ABTS as electron donor
Outline: as §1

[8] = system: FtrDyP; assay: Mn2+ oxidation by FtrDyP; assay type: biochemical, Funalia (Coriolopsis) trogii; conditions: Mn^2+ substrate

Row | n (cooperativity constant) [4] | n (cooperativity constant) [5] | n (cooperativity constant) [6] | n (cooperativity constant) [2] | n (cooperativity constant) [7] | SMILES | Km [3] [µM] | k cat [3] [s⁻¹] | other results
1 |  |  |  |  |  | CSc1ccccc1 [thioanisole] |  |  | conversion (peroxygenase activity, sulfoxidation) [1]: no conversion
2 |  |  |  |  |  | CCn1c(=NN=c2sc3cc(S(=O)(=O)O)ccc3n2CC)sc2cc(S(=O)(=O)O)ccc21 [ABTS, 2,2'‐azino‐bis(3‐ethylbenzothiazoline‐6‐sulfonic acid)] | 62 | 8356 | fold decrease of KM versus WT ([2]; ABTS oxidation, D222A vs WT): 80 fold; fold lower k cat than WT ([2]; ABTS oxidation, D222A vs WT): 150 fold
3 | 1 | 2.1 | 2.2 | 2.8 | 2.3 | Nc1c(N=Nc2ccc(S(=O)(=O)CCOS(=O)(=O)[O-])cc2)c(S(=O)(=O)[O-])cc2cc(S(=O)(=O)[O-])c(N=Nc3ccc(S(=O)(=O)CCOS(=O)(=O)[O-])cc3)c(O)c12.[Na+].[Na+].[Na+].[Na+] [RB5, Reactive Black 5] |  |  | 
4 |  |  |  |  |  | Nc1c(S(=O)(=O)[O-])cc(Nc2cccc(S(=O)(=O)CCOS(=O)(=O)[O-])c2)c2c1C(=O)c1ccccc1C2=O.[Na+].[Na+] [RB19, Reactive Blue 19] | 133 | 5345 | 
5 |  |  |  |  |  | O=S(=O)([O-])[O-].[Mn+2] [Mn^2+, MnSO4] |  |  | efficiency of FtrDyP relative to AncDyPD‐b1 [8]: 500 times
6 | 1 | 1.2 | 1.4 | 1 | 2.2 | OO [H2O2, hydrogen peroxide] |  |  | 
